We go through 17 compounds from ChEMBL document CHEMBL1149261, “New constrained "molecular tongs" designed to dissociate HIV-1 protease dimer” (J Med Chem, 2004).

For assay [1], the target named is T1, Human immunodeficiency virus type 1 protease (Human immunodeficiency virus 1, UniProt Q72874). The experiment in a line: Inhibition of dimerization of HIV1 protease. The method, boiled down:
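Zhang kinetic analysis using the same fluorogenic DABCYL/EDANS substrate assay (pH 4.7 acetate buffer, 30 °C, ex 340/em 490 nm). Initial substrate held constant; at least four protease concentrations (4.7–13.6 nM) tested at several inhibitor concentrations. Dimerization inhibition constant Kid derived from Zhang plots.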

Assay [2] has as its target T1, Human immunodeficiency virus type 1 protease. The experiment in a line: Inhibition of HIV1 protease. The method, boiled down:
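Protease activity read with fluorogenic substrate DABCYL-γ-Abu-Ser-Gln-Asn-Tyr-Pro-Ile-Val-Gln-EDANS in 100 mM sodium acetate, 1 mM EDTA, 1 M NaCl, pH 4.7, 30 °C. Substrate and inhibitor (DMSO, 3% v/v final) preincubated 3 min, then enzyme added (7.5 nM final). Fluorescence (ex 340, em 490 nm) followed 3 min. 8–10 inhibitor concentrations; IC50 fitted to %inhibition = 100[I]0/(IC50+[I]0).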

Assay [3] deals with Human immunodeficiency virus type 1 protease (Human immunodeficiency virus 1) (UniProt Q72874). The experiment in a line: Inhibition of HIV1 protease at 5.7 uM. The method, boiled down: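 Fluorogenic assay with DABCYL-γ-Abu-Ser-Gln-Asn-Tyr-Pro-Ile-Val-Gln-EDANS substrate, in 100 mM sodium acetate, 1 mM EDTA and 1 M NaCl at pH 4.7 and 30 °C, with 3% v/v DMSO final. Substrate and inhibitor were preincubated for 3 min. The reaction was started with HIV-1 protease (7.5 nM final). The fluorescence increase (ex 340/em 490 nm) was followed over 3 min and compared with a substrate-only blank to give % inhibition.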

For orientation: Ki means a dissociation constant, usually derived from enzyme kinetics or from competition with a known ligand. High values mean lower affinity, low ones higher affinity. As a reminder, the IC50 is the concentration that inhibits the measured activity by half. Low readings indicate higher potency, high ones lower potency. `COC(=O)[C@@H](NC(=O)[C@H](CC(C)C)NC(=O)[C@@H](NC(=O)CCCOc1ccc2ccc(OCCCC(=O)N[C@@H](Cc3ccc(O)cc3)C(=O)N[C@@H](CCC(=O)OC(C)(C)C)C(=O)N[C@@H](CC(C)C)C(N)=O)nc2c1)C(C)C)C(C)C` had a Ki in assay [1] of 410 nM. Also, the IC50 in assay [2] amounted to 1000 nM.
Taken in the same sequence, the figures for `CC[C@H](C)[C@H](NC(=O)CCCOc1ccc2ccc(OCCCC(=O)N[C@H](C(=O)N[C@@H](CC(C)C)C(=O)N[C@H](C(=O)OC)C(C)C)C(C)C)cc2n1)C(=O)N[C@H](C(=O)N[C@@H](CC(C)C)C(=O)OC)[C@@H](C)O` were 400 nM and 5300 nM.
As usually defined, the inhibition is the drop in the measured response relative to a control, in per cent. Higher therefore signals a strong effect. For the compound `COC(=O)[C@@H](NC(=O)[C@H](CC(C)C)NC(=O)[C@@H](NC(=O)CCCOc1ccc2ccc(OCCCC(=O)N[C@@H](CCC(=O)O)C(=O)N[C@@H](CC(C)C)C(N)=O)nc2c1)C(C)C)C(C)C`, the inhibition in assay [3] worked out at 20%.
On the same count and under the same terms, under `CC[C@H](C)[C@H](NC(=O)[C@H](CCC(N)=O)NC(=O)CCCOc1ccc2ccc(OCCCC(=O)N[C@H](C(=O)N[C@@H](CC(C)C)C(=O)N[C@H](C(=O)OC)C(C)C)C(C)C)cc2n1)C(=O)N[C@H](C(N)=O)[C@@H](C)O` stands 30%.
`COC(=O)[C@@H](NC(=O)[C@H](CC(C)C)NC(=O)[C@@H](NC(=O)CCCOc1ccc2ccc(OCCCC(=O)N[C@@H](CCC(=O)O)C(=O)N[C@@H](CC(C)C)C(N)=O)cc2c1)C(C)C)C(C)C`: the affinity in assay [1] corresponds to a Ki of 900 nM. Further, the IC50 in assay [2] was 2800 nM.
For `CC[C@H](C)[C@H](NC(=O)[C@H](CCC(N)=O)NC(=O)CCCOc1ccc2ccc(OCCCC(=O)N[C@H](C(=O)N[C@@H](CC(C)C)C(=O)N[C@H](C(=O)OC)C(C)C)C(C)C)cc2c1)C(=O)N[C@H](C(N)=O)[C@@H](C)O`, the Ki in assay [1] was 2300 nM. For the same compound, inhibition in assay [2] was half-maximal at 2800 nM (IC50).
In turn, `COC(=O)[C@@H](NC(=O)[C@H](CC(C)C)NC(=O)[C@@H](NC(=O)CCCOc1ccc2ccc(OCCCC(=O)N[C@@H](CCC(=O)OC(C)(C)C)C(=O)N[C@@H](CC(C)C)C(N)=O)nc2c1)C(C)C)C(C)C` gave a Ki in assay [1] of 530 nM. The compound also returned an IC50 in assay [2] of 1800 nM.
On the same counts, the results for `COC(=O)[C@@H](NC(=O)[C@H](CC(C)C)NC(=O)[C@@H](NC(=O)CCCOc1ccc2ccc(OCCCC(=O)N[C@H](C(=O)N[C@@H](CC(C)C)C(=O)N[C@H](C(=O)OC)C(C)C)C(C)C)nc2c1)C(C)C)C(C)C` are 130 nM and 1400 nM.
With `COC(=O)[C@H](CC(C)C)NC(=O)[C@@H](NC(=O)CCCOc1ccc2ccc(OCCCC(=O)N[C@H](C(=O)N[C@@H](CC(C)C)C(=O)N[C@H](C(=O)OC)C(C)C)C(C)C)cc2c1)[C@@H](C)O`, in assay [1], the Ki was 1400 nM. Besides, in assay [2], the IC50 came out at 4000 nM and the Ki was 10300 nM.
In turn, `CC[C@@H](C)[C@H](NC(=O)[C@@H](NC(=O)CCCOc1ccc2ccc(OCCCC(=O)N[C@H](C(=O)N[C@H](C(=O)N[C@H](C(=O)OC)C(C)C)[C@H](C)CC)[C@@H](C)O)nc2c1)[C@@H](C)O)C(=O)N[C@H](C(=O)OC)C(C)C` registered a Ki in assay [1] of 1900 nM. Moreover, the inhibition in assay [3] worked out at 45%.
As for `CC[C@H](C)[C@H](NC(=O)CCCOc1ccc2ccc(OCCCC(=O)N[C@H](C(=O)N[C@@H](CC(C)C)C(=O)N[C@H](C(=O)OC)C(C)C)C(C)C)cc2n1)C(=O)N[C@H](C(N)=O)[C@@H](C)O`, the Ki in assay [1] amounted to 250 nM; in assay [2], 4300 nM. 1700 nM corresponded to half-maximal inhibition in assay [2] (IC50).
Compound `COC(=O)[C@@H](NC(=O)[C@H](CC(C)C)NC(=O)[C@@H](NC(=O)CCCOc1ccc2ccc(OCCCC(=O)N[C@@H](Cc3ccc(O)cc3)C(=O)N[C@@H](CCC(=O)OC(C)(C)C)C(=O)N[C@@H](CC(C)C)C(N)=O)cc2c1)C(C)C)C(C)C` gave a Ki in assay [1] of 230 nM. The IC50 in assay [2] worked out at 1100 nM.
On the same counts, the results for `COC(=O)[C@H](CC(N)=O)NC(=O)[C@H](CC(C)C)NC(=O)[C@@H](NC(=O)CCCOc1ccc2ccc(OCCCC(=O)N[C@H](C(=O)N[C@@H](CC(C)C)C(=O)N[C@H](C(=O)OC)C(C)C)C(C)C)cc2n1)[C@@H](C)O` are 80 nM and 5100 nM.
In assay [1], `COC(=O)[C@H](CC(C)C)NC(=O)[C@@H](NC(=O)CCCOc1ccc2ccc(OCCCC(=O)N[C@H](C(=O)N[C@@H](CC(C)C)C(=O)N[C@H](C(=O)OC)C(C)C)C(C)C)cc2n1)[C@@H](C)O` showed a Ki of 1500 nM. Also, the IC50 in assay [2] worked out at 1400 nM.
On the same counts, the results for `COC(=O)[C@@H](NC(=O)[C@H](CC(C)C)NC(=O)[C@@H](NC(=O)CCCOc1ccc2ccc(OCCCC(=O)N[C@H](C(=O)N[C@@H](CC(C)C)C(=O)N[C@H](C(=O)OC)C(C)C)C(C)C)cc2c1)C(C)C)C(C)C` are 560 nM and 3500 nM.
`COC(=O)[C@@H](NC(=O)[C@H](CC(C)C)NC(=O)[C@@H](NC(=O)CCCOc1ccc2ccc(OCCCC(=O)N[C@@H](CCC(=O)OC(C)(C)C)C(=O)N[C@@H](CC(C)C)C(N)=O)cc2c1)C(C)C)C(C)C`: the Ki in assay [1] worked out at 420 nM. This compound also displayed an IC50 in assay [2] of 1100 nM.
In turn, `CC[C@H](C)[C@H](NC(=O)CCCOc1ccc2ccc(OCCCC(=O)N[C@H](C(=O)N[C@@H](CC(C)C)C(=O)N[C@H](C(=O)OC)C(C)C)C(C)C)cc2c1)C(=O)N[C@H](C(N)=O)[C@@H](C)O` displayed a Ki in assay [1] of 1500 nM. Besides, in assay [2], the IC50 was 4300 nM and affinity was put at a Ki of 6200 nM.
